ChEMBL document CHEMBL3758079, “Design, synthesis and biological evaluation of chalconyl blended triazole allied organosilatranes as giardicidal and trichomonacidal agents” (Eur J Med Chem, 2016)

Legend:
Trichomonas vaginalis = assay: Antiparasitic activity against Trichomonas vaginalis 162 after 48 hrs by MTT assay; type: functional, organism-based; conditions: Trichomonas vaginalis, 162, 48 h
Procedure, shortened: (§1)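 Trophozoite cultures grown in 96-well plates at 37 °C for 24 h, then serial two-fold dilutions (0.9-15 μg/cm³) added from DMSO stocks, 0.5% DMSO as 100%-growth control. Incubated 48 h, then MTT 4 h at 37 °C in dark. Dissolved in DMSO, A570 read. IC50 from sigmoid dose-response. Run in duplicate, three independent experiments in triplicate.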

Giardia intestinalis = assay: Antiparasitic activity against Giardia lamblia Portland 1 after 48 hrs by MTT assay; type: functional, organism-based; conditions: Giardia duodenalis, Portland 1, 48 h; procedure, shortened: as §1
[1] = Cytotoxicity against HEK293 cells after 18 hrs by MTT assay; type: cell-based; conditions: human
[2] = Selectivity index, ratio of CC50 for HEK293 cells to IC50 for Trichomonas vaginalis 162; type: functional
[3] = Selectivity index, ratio of CC50 for human HeLa cells to IC50 for Trichomonas vaginalis 162; type: functional
[4] = Cytotoxicity against human HeLa cells after 18 hrs by MTT assay; type: cell-based
Procedure, shortened: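 Cells (5×10^4/well) seeded in RPMI-1640 with 10% FBS, overnight at 37 °C. Compounds added at 100 to 1.56 µM for 18 h at 37 °C. MTT (5 mg/ml in PBS) added for 3-4 h, formazan dissolved in DMSO. CC50 is the concentration giving 50% growth inhibition relative to untreated cells.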

[5] = Selectivity index, ratio of CC50 for HEK293 cells to IC50 for Giardia lamblia Portland 1; type: functional
[6] = Selectivity index, ratio of CC50 for human HeLa cells to IC50 for Giardia lamblia Portland 1; type: functional

Compound	IC50 (Trichomonas vaginalis) [µM]	IC50 (Giardia intestinalis) [µM]	CC50 at 18 h [1] [µM]	Ratio CC50/IC50 [2]	Ratio CC50/IC50 [3]	CC50 at 18 h [4] [µM]	Ratio CC50/IC50 [5]	Ratio CC50/IC50 [6]
COc1ccccc1/C=C/C(=O)c1cccc(OCc2cn(CCC[Si]34OCCN(CCO3)CCO4)nn2)c1	43.1	43.7						
COc1ccc(/C=C/C(=O)c2ccccc2OCc2cn(CCC[Si]34OCCN(CCO3)CCO4)nn2)c(OC)c1	22.1	35.4						
Cc1ccc(/C=C/C(=O)c2ccccc2OCc2cn(CCC[Si]34OCCN(CCO3)CCO4)nn2)cc1	50	48						
O=C(/C=C/c1ccc(Cl)cc1)c1ccc(OCc2cn(CCC[Si]34OCCN(CCO3)CCO4)nn2)cc1	21.9	33.1						
COc1ccccc1/C=C/C(=O)c1ccccc1OCc1cn(CCC[Si]23OCCN(CCO2)CCO3)nn1	23.8							
COc1ccc(/C=C/C(=O)c2ccccc2OCc2cn(CCC[Si]34OCCN(CCO3)CCO4)nn2)c(OC)c1OC	21.3		285	13.39	10.92	232		
COc1ccc(/C=C/C(=O)c2ccc(OCc3cn(CCC[Si]45OCCN(CCO4)CCO5)nn3)cc2)cc1	21.6	54.9						
O=C(/C=C/c1ccccc1)c1ccc(OCc2cn(CCC[Si]34OCCN(CCO3)CCO4)nn2)cc1	27.2	59.7						
COc1ccc(/C=C/C(=O)c2cccc(OCc3cn(CCC[Si]45OCCN(CCO4)CCO5)nn3)c2)c(OC)c1	43.8	43.9						
O=C(/C=C/c1ccccc1)c1cccc(OCc2cn(CCC[Si]34OCCN(CCO3)CCO4)nn2)c1	65.6	81						
O=C(/C=C/c1ccc(Cl)cc1)c1cccc(OCc2cn(CCC[Si]34OCCN(CCO3)CCO4)nn2)c1	55.7	78.5						
Cc1ccc(/C=C/C(=O)c2ccc(OCc3cn(CCC[Si]45OCCN(CCO4)CCO5)nn3)cc2)cc1	24.8	33.2	198	7.97	7.61	189	5.95	5.68
COc1ccc(/C=C/C(=O)c2ccccc2OCc2cn(CCC[Si]34OCCN(CCO3)CCO4)nn2)cc1	26.7	32.2						
COc1ccc(/C=C/C(=O)c2ccc(OCc3cn(CCC[Si]45OCCN(CCO4)CCO5)nn3)cc2)c(OC)c1OC	18.2	30.2	270	14.78	12.46	227	8.94	7.53
COc1ccc(/C=C/C(=O)c2cccc(OCc3cn(CCC[Si]45OCCN(CCO4)CCO5)nn3)c2)c(OC)c1OC	42.1	19.6	328	7.79	8.07	340	16.74	17.36
COc1ccccc1/C=C/C(=O)c1ccc(OCc2cn(CCC[Si]34OCCN(CCO3)CCO4)nn2)cc1	22.7	40.9						
COc1ccc(/C=C/C(=O)c2cccc(OCc3cn(CCC[Si]45OCCN(CCO4)CCO5)nn3)c2)cc1	30.3		267	8.81	6.7	203		
Cc1ccc(/C=C/C(=O)c2cccc(OCc3cn(CCC[Si]45OCCN(CCO4)CCO5)nn3)c2)cc1	101	131						
O=C(/C=C/c1ccc(Cl)cc1)c1ccccc1OCc1cn(CCC[Si]23OCCN(CCO2)CCO3)nn1	22.3	33.9						
O=C(/C=C/c1ccccc1)c1ccccc1OCc1cn(CCC[Si]23OCCN(CCO2)CCO3)nn1	23.3	28.1	208	8.94	10.23	238	7.41	8.48
COc1ccc(/C=C/C(=O)c2ccc(OCc3cn(CCC[Si]45OCCN(CCO4)CCO5)nn3)cc2)c(OC)c1	22.9	31.9						
Cc1ncc([N+](=O)[O-])n1CCO [METRONIDAZOLE]	55.9	62.5						
